The target of assay [1] is T1, Isopenicillin N synthase (Penicillium chrysogenum) (UniProt P08703).
T1 sequence (whole entry): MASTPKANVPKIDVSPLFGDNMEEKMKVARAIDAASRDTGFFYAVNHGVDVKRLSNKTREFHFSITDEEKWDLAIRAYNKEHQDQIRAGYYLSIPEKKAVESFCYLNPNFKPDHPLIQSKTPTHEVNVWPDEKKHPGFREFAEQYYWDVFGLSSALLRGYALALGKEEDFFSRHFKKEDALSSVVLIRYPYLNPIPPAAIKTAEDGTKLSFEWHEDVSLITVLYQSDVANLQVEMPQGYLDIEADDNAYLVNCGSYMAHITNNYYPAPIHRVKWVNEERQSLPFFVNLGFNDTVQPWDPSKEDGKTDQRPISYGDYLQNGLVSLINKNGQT
Put plainly: Anti Micrococcus luteus activity was tested for inhibition of Isopenicillin N synthetase (isopenicillin N synthase); yes. Summed up: (§1)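 Peptide added at a known amount to a standard IPNS reaction mixture with ACV as substrate before starting the reaction with enzyme. Applied to peptides not converted to an anti-M. luteus product. Percent inhibition derived from the ratio of reaction rates with and without the peptide.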

Assay [2] is described as follows: Antibiotic activity against Micrococcus luteus (ATCC 9341 strain). The class given is functional. Summed up:
(§2)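 Peptides at 0.3 mM incubated with purified IPNS in Tris-HCl pH 8.0 containing KCl, MgSO4, FeSO4, ascorbate and DTT, at 25 °C for 2–20 min in quadruplicate, then stopped with ethanol. Samples with and without penicillinase went into wells on M. luteus ATCC 9341 lawns, incubated overnight at 37 °C, and inhibition zones were read. Peptides giving no product were retested for 1 h at 3 mM.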

Assay [3] relates to Micrococcus luteus. The assay is described as follows: The compound was tested for the antibiotic activity against Micrococcus luteus(ATCC 9341 stain); no. The assay is classed as functional, organism-based. An outline of the steps:
as §2

The target in assay [4] is T1, Isopenicillin N synthase (Penicillium chrysogenum). Put plainly: Anti-micrococcus luteus activity was tested for inhibition of isopenicillin N synthetase. Conditions: Penicillium chrysogenum (Penicillium notatum). An outline of the steps: as §1
Assay [5] concerns the target T2, Regulatory protein BlaR1 (Bacillus licheniformis) (UniProt P12287).
T2 sequence (whole entry): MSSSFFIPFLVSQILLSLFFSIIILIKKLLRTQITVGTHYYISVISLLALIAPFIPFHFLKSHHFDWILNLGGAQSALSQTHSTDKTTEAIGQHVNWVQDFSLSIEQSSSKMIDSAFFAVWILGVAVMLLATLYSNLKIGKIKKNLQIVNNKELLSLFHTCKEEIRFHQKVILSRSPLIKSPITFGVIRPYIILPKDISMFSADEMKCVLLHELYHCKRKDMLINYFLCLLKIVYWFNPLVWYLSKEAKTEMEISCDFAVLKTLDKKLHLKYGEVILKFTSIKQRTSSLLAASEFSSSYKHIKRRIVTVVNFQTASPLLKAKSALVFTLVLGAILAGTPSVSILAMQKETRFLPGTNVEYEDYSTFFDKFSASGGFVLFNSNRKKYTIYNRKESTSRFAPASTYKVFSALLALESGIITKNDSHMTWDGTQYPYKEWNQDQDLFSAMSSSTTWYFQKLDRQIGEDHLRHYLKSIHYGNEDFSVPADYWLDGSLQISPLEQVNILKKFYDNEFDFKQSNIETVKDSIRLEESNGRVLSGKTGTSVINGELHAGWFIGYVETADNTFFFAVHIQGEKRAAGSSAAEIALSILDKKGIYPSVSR
Put plainly: Beta-lactamase induction in Bacillus licheniformis. Summed up:
(§3)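 Ethanol-stopped IPNS reactions (peptide 0.3 mM, 25 °C) were mixed 1:1 with log-phase B. licheniformis ATCC 14580 diluted to 30 Klett units and incubated for 2 h at 30 °C. Tylosin was added, then after 15 min nitrocefin, with A492 read over 30 min. β-Lactam was quantified by β-lactamase synthesis relative to penicillin G.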

Assay [6] deals with Micrococcus luteus. Put plainly: In vitro antibiotic activity against Micrococcus luteus(ATCC 9341 stain). The assay is classed as functional, organism-based. Summed up:
as §2

Assay [7] concerns the target T2, Regulatory protein BlaR1 (Bacillus licheniformis). Put plainly: The compound was tested for Beta-lactamase induction in B. licheniformis; +. An outline of the steps:
as §3

In assay [8] the target is T1, Isopenicillin N synthase (Penicillium chrysogenum). The assay is described as follows: Anti Micrococcus luteus activity was tested for inhibition of IPNS (isopenicillin N synthase); no. Summed up:
as §1

Turning to `N[C@@H](CCCC(=O)N[C@@H](CSSC[C@H](NC(=O)CCC[C@H](N)C(=O)O)C(=O)N[C@H](C(=O)O)C(C(F)(F)F)C(F)(F)F)C(=O)N[C@H](C(=O)O)C(C(F)(F)F)C(F)(F)F)C(=O)O`, in assay [1], the Activity entry was “Yes”. The Antibiotic activity entry in assay [2] is “No activity”.

Take `CC(O)[C@@H](NC(=O)C(CSSCC(NC(=O)CCC[C@H](N)C(=O)O)C(=O)N[C@@H](C(=O)O)C(C)O)NC(=O)CCC[C@H](N)C(=O)O)C(=O)O` (stereo partly specified): the Antibiotic activity result in assay [3] is “No activity”. The Activity result in assay [4] is “No activity”.

For `CC(C)[C@@H](NC(=O)[C@H](CSSC[C@H](NC(=O)c1cccc(C(N)C(=O)O)c1)C(=O)N[C@@H](C(=O)O)C(C)C)NC(=O)c1cccc(C(N)C(=O)O)c1)C(=O)O` (stereo partly specified), the Beta-lactamase induction entry in assay [5] was “+”. The Antibiotic activity result in assay [6] is “Yes”. The Activity result in assay [4] is “No activity”.

Take `CC(C)[C@@H](NC(=O)[C@H](CO)NC(=O)CCC[C@H](N)C(=O)O)C(=O)O`: the Beta-lactamase induction result in assay [5] is “+”. In addition, the Antibiotic activity result in assay [2] is “No activity”. Moreover, in assay [4], the Activity result was “No activity”.

Take `CC(C)[C@@H](NC(=O)[C@H](CSSC[C@H](NC(=O)Cc1cccc(N)c1)C(=O)N[C@@H](C(=O)O)C(C)C)NC(=O)Cc1cccc(N)c1)C(=O)O`: the Beta-lactamase induction entry in assay [5] was “+”. Also, the Antibiotic activity entry in assay [6] was “Yes”. Moreover, in assay [4], the Activity result is “No activity”.

Regarding `CC(C)[C@@H](NC(=O)[C@H](CSSC[C@H](NC(=O)CCCCCCN)C(=O)N[C@@H](C(=O)O)C(C)C)NC(=O)CCCCCCN)C(=O)O`, the Beta-lactamase induction entry in assay [5] is “+”. Also, in assay [6], the Antibiotic activity entry is “Yes”. Besides, the Activity entry in assay [4] is “No activity”.

As to `N[C@@H](CCCC(=O)N[C@@H](CSSC[C@H](NC(=O)CCC[C@H](N)C(=O)O)C(=O)NC(C(=O)O)C(C(F)(F)F)C(F)(F)F)C(=O)NC(C(=O)O)C(C(F)(F)F)C(F)(F)F)C(=O)O` (stereo in doubt; 62), the Activity entry in assay [1] was “Yes”. Moreover, the Antibiotic activity entry in assay [2] was “No activity”.

As for `N[C@@H](CCCC(=O)NC(CSSCC(NC(=O)CCC[C@H](N)C(=O)O)C(=O)N[C@H](Cc1c[nH]c2ccccc12)C(=O)O)C(=O)N[C@H](Cc1c[nH]c2ccccc12)C(=O)O)C(=O)O` (stereo partly specified), in assay [1], the Activity result was “Yes”. Further, the Antibiotic activity entry in assay [2] was “No activity”.

As to `CC(C)[C@@H](NC(=O)[C@H](CS)NC(=O)CCC[C@@H](N)C(=O)O)C(=O)O`, the Beta-lactamase induction entry in assay [5] was “+”. The Antibiotic activity result in assay [6] is “Yes”. Also, the Activity result in assay [4] is “No activity”.

With `N[C@@H](CCCC(=O)N[C@@H](CSSC[C@H](NC(=O)CCC[C@H](N)C(=O)O)C(=O)NC(C(=O)O)C(C(F)(F)F)C(F)(F)F)C(=O)NC(C(=O)O)C(C(F)(F)F)C(F)(F)F)C(=O)O` (stereo in doubt; 63), the Activity entry in assay [1] is “Yes”. Besides, in assay [2], the Antibiotic activity entry is “No activity”.

Turning to `N[C@@H](CCCC(=O)NC(CSSCC(NC(=O)CCC[C@H](N)C(=O)O)C(=O)N[C@H](Cc1ccc(O)cc1)C(=O)O)C(=O)N[C@H](Cc1ccc(O)cc1)C(=O)O)C(=O)O` (stereo partly specified), the Activity result in assay [1] is “Yes”. Further, the Antibiotic activity entry in assay [3] was “No activity”.

Consider `CC(C)[C@@H](NC(=O)[C@H](CSSC[C@H](NC(=O)OCc1ccccc1)C(=O)N[C@@H](C(=O)O)C(C)C)NC(=O)OCc1ccccc1)C(=O)O`, for which the Beta-lactamase induction result in assay [5] was “+”. Besides, in assay [2], the Antibiotic activity entry is “No activity”. In assay [4], the Activity result is “No activity”.

`CC(C)[C@@H](NC(=O)[C@H](C)NC(=O)CCC[C@H](N)C(=O)O)C(=O)O`: the Beta-lactamase induction result in assay [5] was “+”. The Antibiotic activity entry in assay [2] is “No activity”. Further, in assay [4], the Activity entry is “No activity”.

For the molecule `CC(C)[C@@H](NC(=O)[C@H](CSSC[C@H](NC(=O)CCCCN)C(=O)N[C@@H](C(=O)O)C(C)C)NC(=O)CCCCN)C(=O)O`, the Antibiotic activity result in assay [6] is “Yes”. Further, the Beta-lactamase induction entry in assay [7] was “+”. In addition, the Activity result in assay [8] is “No activity”.

In the case of `CC(C)[C@@H](NC(=O)[C@@H](CS)NC(=O)CCC[C@H](N)C(=O)O)C(=O)O`, the Beta-lactamase induction result in assay [5] was “+”. In assay [2], the Antibiotic activity entry was “No activity”. In addition, in assay [4], the Activity entry was “No activity”.

As for `CC(C)[C@@H](NC(=O)[C@@H](N)CSSC[C@H](N)C(=O)N[C@@H](C(=O)O)C(C)C)C(=O)O`, the Activity result in assay [1] was “Yes”. The Antibiotic activity result in assay [2] was “No activity”.

Consider `CC(C)[C@@H](NC(=O)[C@H](CS)NC(=O)Cc1ccc(O)cc1)C(=O)O`, for which the Beta-lactamase induction result in assay [5] was “+”. Further, in assay [2], the Antibiotic activity result was “No activity”. Also, the Activity result in assay [4] is “No activity”.

With `N[C@@H](CCCC(=O)N[C@@H](CS)C(=O)NCC(=O)O)C(=O)O`, the Activity result in assay [1] was “Yes”. Further, in assay [2], the Antibiotic activity result is “No activity”.

Regarding `CC(C)[C@@H](NC(=O)[C@H](CSSC[C@H](NC(=O)CCCCCN)C(=O)N[C@@H](C(=O)O)C(C)C)NC(=O)CCCCCN)C(=O)O`, the Beta-lactamase induction result in assay [5] was “+”. Moreover, in assay [6], the Antibiotic activity result was “Yes”. Further, in assay [4], the Activity result is “No activity”.

On to `CC(C)[C@@H](NC(=O)[C@H](CS)NC(=O)CCC[C@H](N)C(=O)O)C(=O)O`, for which, in assay [5], the Beta-lactamase induction result was “+”. Moreover, the Activity entry in assay [4] is “No activity”.

As to `N[C@@H](CCCC(=O)NC(CSSCC(NC(=O)CCC[C@H](N)C(=O)O)C(=O)N[C@H](CCl)C(=O)O)C(=O)N[C@H](CCl)C(=O)O)C(=O)O` (stereo partly specified), in assay [1], the Activity result was “Yes”. Moreover, the Antibiotic activity result in assay [2] was “No activity”.

In the case of `CC(C)[C@@H](NC(=O)[C@H](CSSC[C@H](NC(=O)[C@@H]1CCCN1)C(=O)N[C@@H](C(=O)O)C(C)C)NC(=O)[C@@H]1CCCN1)C(=O)O`, in assay [2], the Antibiotic activity entry was “No activity”. Moreover, the Activity entry in assay [8] is “No activity”.

With `CC(C)[C@@H](NC(=O)[C@H](CSSC[C@H](NC(=O)C(N)c1cccc(C(=O)O)c1)C(=O)N[C@@H](C(=O)O)C(C)C)NC(=O)C(N)c1cccc(C(=O)O)c1)C(=O)O` (stereo partly specified), the Beta-lactamase induction entry in assay [5] is “+”. For the same molecule, the Antibiotic activity entry in assay [2] was “No activity”. Also, the Activity result in assay [4] is “No activity”.

Take `CC(C)[C@@H](NC(=O)[C@H](CSSC[C@H](NC(=O)CCC[C@H](N)C(=O)O)C(=O)N[C@@H](C(=O)O)C(C)C)NC(=O)CCC[C@H](N)C(=O)O)C(=O)O`: the Beta-lactamase induction result in assay [5] was “+”. The Antibiotic activity entry in assay [6] is “Yes”. In addition, the Activity result in assay [4] is “No activity”.

Values taken from ChEMBL document CHEMBL1126293, “Substrate specificity of isopenicillin N synthase” (J Med Chem, 1992).
